From ChEMBL document CHEMBL3259819, “Antimicrobial peptides from skin secretions of Hypsiboas pulchellus (Anura: Hylidae)” (J Nat Prod, 2014)
In brackets after ≈: the same amount, converted by molar mass. Where a SMILES comes first, the peptide text is derived from it.

Assays:
Escherichia coli [1] = experiment: Antimicrobial activity against Escherichia coli; assay type: functional
Staphylococcus aureus [2] = experiment: Antimicrobial activity against Staphylococcus aureus; assay type: functional
Pseudomonas aeruginosa = experiment: Antimicrobial activity against Pseudomonas aeruginosa; assay type: functional
Bacillus subtilis = experiment: Antimicrobial activity against Bacillus subtilis; assay type: functional
Enterococcus faecalis = experiment: Antimicrobial activity against Enterococcus faecalis; assay type: functional
[3] = Toxicity in erythrocytes (unknown origin) assessed as hemolytic activity; assay type: cell-based, Erythrocyte; conditions: read-out: HD50 (the source's name)
Method in brief: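 Human erythrocytes from heparinised blood, spun 3000 rpm for 10 min after three saline washes, used at 0.4% (v/v) in isotonic saline. Equal volumes incubated with increasing concentrations (0.4 to 4.4 mg/mL for extracts) for 60 min at 37 °C. Cells spun at 3000 rpm for 5 min and supernatant A405 read. Lysis by 1% Triton X-100 served as 100%.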

[4] = Therapeutic index, ratio of hemolytic activity in human erythrocytes assessed as lowest concentration required for hemolysis to MIC for Staphylococcus aureus; assay type: cell-based; conditions: read-out: TI
Method in brief: (§1)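 TI is the lowest hemolytic concentration divided by the MIC, calculated per peptide and strain. LHC is the lowest peptide concentration giving 100% hemolysis of human erythrocytes (60 min, 37 °C). Where 100% hemolysis was not reached at 320 μM, 640 μM was used. MICs came from microtiter broth dilution against E. coli ATCC 25922 or S. aureus ATCC 25929.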

Staphylococcus aureus [5] = experiment: Antimicrobial activity against Staphylococcus aureus ATCC 25929 after 18 to 24 hrs by microtitre dilution method; assay type: functional
Method in brief: (§2)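 Modified microtiter broth dilution (Hancock method for AMPs). Strains were activated 24 h at 37 °C in Mueller-Hinton broth, and the inoculum was set to 5 × 10^7 cfu/mL. Tests ran in diluted MHB for 18 to 24 h at 37 °C. Peptides were solubilised in water with 10% acetic acid; the top assay concentration was 1280 μg/mL. MIC is the lowest concentration inhibiting growth.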

[6] = Hemolytic activity in human erythrocytes assessed as lowest concentration required to hemolysis after 60 mins; assay type: ADME, cell-based; conditions: erythrocyte, 1 h
Method in brief: (§3)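 Human erythrocytes came from heparinized blood, were washed three times in saline and pelleted, then suspended at 0.4% (v/v) in isotonic saline. 1 mL cells was mixed with 1 mL peptide dilution and held 60 min at 37 °C. After centrifugation, supernatant absorbance was read at 405 nm, with lysis by 1% Triton X-100 set as 100%.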

Escherichia coli [7] = experiment: Antimicrobial activity against Escherichia coli ATCC 25922 after 18 to 24 hrs by microtitre dilution method; assay type: functional; method in brief: as §2
[8] = Therapeutic index, ratio of hemolytic activity in human erythrocytes assessed as lowest concentration required for hemolysis to MIC for Escherichia coli; assay type: cell-based; conditions: read-out: TI; method in brief: as §1
[9] = Hemolytic activity in human erythrocytes at 320 uM after 60 mins; assay type: ADME, cell-based, Erythrocyte; conditions: read-out: Activity; method in brief: as §3
[10] = Hemolytic activity in human erythrocytes at 20 uM after 60 mins; assay type: ADME, cell-based, Erythrocyte; conditions: read-out: Activity; method in brief: as §3

Row | MIC (Escherichia coli [1]) | MIC (Staphylococcus aureus [2]) | MIC (Pseudomonas aeruginosa) | MIC (Bacillus subtilis) | MIC (Enterococcus faecalis) | MIC (Staphylococcus aureus [5]) | MIC (Escherichia coli [7]) | Structure (SMILES) | HC50 [3] | selectivity ratio [4] | MHC [6] | selectivity ratio [8] | hemolysis at 1 h, 320 µM [9] | hemolysis at 1 h, 20 µM [10]
1 | 5 µM (≈ 15.7 µg/mL) | 20 µM (≈ 62.8 µg/mL) | 10 µM (≈ 31.4 µg/mL) | – | – | – | – | CC(C)C[C@H](NC(=O)[C@H](C)NC(=O)[C@@H](NC(=O)[C@H](CCCCN)NC(=O)CNC(=O)[C@@H](NC(=O)[C@@H](NC(=O)[C@H](CCCCN)NC(=O)CNC(=O)[C@H](CC(C)C)NC(=O)[C@H](CO)NC(=O)[C@H](CCCCN)NC(=O)[C@H](CC(C)C)NC(=O)[C@H](CCCCN)NC(=O)[C@H](CC(=O)O)NC(=O)[C@H](CC(C)C)NC(=O)[C@H](Cc1c[nH]c2ccccc12)NC(=O)[C@H](C)N)C(C)C)C(C)C)C(C)C)C(=O)NCC(=O)N[C@H](C(=O)N[C@@H](C)C(=O)N[C@@H](CCC(N)=O)C(=O)N[C@@H](CC(N)=O)C(=O)N[C@@H](Cc1ccc(O)cc1)C(=O)N[C@@H](CC(C)C)C(=O)N[C@@H](CC(N)=O)C(=O)N1CCC[C@H]1C(=O)N[C@@H](CCC(N)=O)C(=O)N[C@@H](CCC(N)=O)C(=O)O)C(C)C (H-AWLDKLKSLGKVVGKVALGVAQNYLNPQQ-OH) | – | – | – | – | – | –
2 | 32 µM (≈ 42 µg/mL) | 8 µM (≈ 10.5 µg/mL) | 64 µM (≈ 83.9 µg/mL) | – | – | – | – | CC[C@H](C)[C@H](NC(=O)CN)C(=O)N[C@@H](CC(C)C)C(=O)N[C@@H](CC(=O)O)C(=O)N[C@@H](C)C(=O)N[C@H](C(=O)N[C@@H](CCCCN)C(=O)N[C@@H](C)C(=O)N[C@H](C(=O)N[C@@H](C)C(=O)N[C@@H](CCCCN)C(=O)N[C@@H](C)C(=O)N[C@@H](C)C(=O)NCC(=O)O)[C@@H](C)CC)[C@@H](C)CC (H-GILDAIKAIAKAAG-OH) | – | – | – | – | – | –
3 | 32 µM (≈ 59.7 µg/mL) | 8 µM (≈ 14.9 µg/mL) | 64 µM (≈ 119 µg/mL) | 8 µM (≈ 14.9 µg/mL) | 16 µM (≈ 29.8 µg/mL) | – | – | CC[C@H](C)[C@H](N)C(=O)N[C@@H](Cc1ccccc1)C(=O)NCC(=O)N[C@@H](C)C(=O)N[C@H](C(=O)N[C@@H](CC(C)C)C(=O)N1CCC[C@H]1C(=O)N[C@@H](CC(C)C)C(=O)N[C@@H](C)C(=O)N[C@@H](CC(C)C)C(=O)NCC(=O)N[C@@H](C)C(=O)N[C@@H](CC(C)C)C(=O)N[C@@H](CCCCN)C(=O)N[C@@H](CC(N)=O)C(=O)N[C@@H](CC(C)C)C(=O)N[C@H](C(=O)N[C@@H](CCCCN)C(=O)O)[C@@H](C)CC)[C@@H](C)CC (H-IFGAILPLALGALKNLIK-OH) | 18 µM | – | – | – | – | –
4 | – | – | – | – | – | 66 µM (≈ 128 µg/mL) | 33 µM (≈ 63.9 µg/mL) | CC(C)C[C@H](NC(=O)[C@H](CO)NC(=O)[C@@H]1CCCN1C(=O)[C@H](CO)NC(=O)[C@H](CC(C)C)NC(=O)[C@@H](N)CCCCN)C(=O)NCC(=O)N1CCC[C@H]1C(=O)N[C@H](C(=O)N[C@@H](CO)C(=O)N[C@@H](CCCCN)C(=O)NCC(=O)N[C@@H](CCCCN)C(=O)N[C@@H](CC(C)C)C(=O)N[C@@H](CC(C)C)C(=O)N[C@@H](C)C(=O)NCC(=O)N[C@@H](CCC(N)=O)C(=O)N[C@@H](CCCNC(=N)N)C(N)=O)C(C)C (H-KLSPSLGPVSKGKLLAGQR-NH2) | – | 4.9 | 320 µM | 9.7 | 100% | –
5 | – | – | – | – | – | 17 µM (≈ 32.2 µg/mL) | 17 µM (≈ 32.2 µg/mL) | CC(C)C[C@H](NC(=O)CNC(=O)[C@H](C)NC(=O)[C@H](CC(C)C)NC(=O)[C@H](CC(C)C)NC(=O)[C@@H](NC(=O)[C@H](CCCCN)NC(=O)[C@H](CC(C)C)NC(=O)[C@H](CC(C)C)NC(=O)[C@H](C)NC(=O)[C@@H]1CCCN1C(=O)[C@H](CC(C)C)NC(=O)[C@H](C)NC(=O)[C@@H](NC(=O)CNC(=O)[C@H](CC(C)C)NC(=O)[C@@H](N)CCCNC(=N)N)[C@@H](C)O)[C@@H](C)O)C(=O)N[C@@H](CC(N)=O)C(=O)NCC(N)=O (H-RLGTALPALLKTLLAGLNG-NH2) | – | 1.5 | 25 µM | 1.5 | – | > 90%
6 | – | – | – | – | – | 8 µM (≈ 15.8 µg/mL) | 16 µM (≈ 31.5 µg/mL) | CC(C)C[C@H](NC(=O)[C@H](CC(C)C)NC(=O)[C@@H](NC(=O)[C@@H]1CCCN1C(=O)[C@H](CCCCN)NC(=O)[C@@H](N)[C@@H](C)O)[C@@H](C)O)C(=O)NCC(=O)N[C@@H](CC(C)C)C(=O)N1CCC[C@H]1C(=O)N[C@@H](CC(C)C)C(=O)NCC(=O)N[C@@H](C)C(=O)NCC(=O)N1CCC[C@H]1C(=O)N[C@@H](C)C(=O)N[C@@H](C)C(=O)NCC(=O)N1CCC[C@H]1C(=O)NCC(=O)N[C@@H](CCCCN)C(=O)N[C@@H](CCCNC(=N)N)C(N)=O (H-TKPTLLGLPLGAGPAAGPGKR-NH2) | – | 80 | 640 µM | 40 | ≤ 12% | –
